Measured values pooled from the literature.
Compare with care: the assays were run in different laboratories.
Target: Serine/threonine-protein kinase Nek9 (NEK9, Homo sapiens, UniProt Q8TD19)
Sequence (Q8TD19 1-979, as in one of the studies): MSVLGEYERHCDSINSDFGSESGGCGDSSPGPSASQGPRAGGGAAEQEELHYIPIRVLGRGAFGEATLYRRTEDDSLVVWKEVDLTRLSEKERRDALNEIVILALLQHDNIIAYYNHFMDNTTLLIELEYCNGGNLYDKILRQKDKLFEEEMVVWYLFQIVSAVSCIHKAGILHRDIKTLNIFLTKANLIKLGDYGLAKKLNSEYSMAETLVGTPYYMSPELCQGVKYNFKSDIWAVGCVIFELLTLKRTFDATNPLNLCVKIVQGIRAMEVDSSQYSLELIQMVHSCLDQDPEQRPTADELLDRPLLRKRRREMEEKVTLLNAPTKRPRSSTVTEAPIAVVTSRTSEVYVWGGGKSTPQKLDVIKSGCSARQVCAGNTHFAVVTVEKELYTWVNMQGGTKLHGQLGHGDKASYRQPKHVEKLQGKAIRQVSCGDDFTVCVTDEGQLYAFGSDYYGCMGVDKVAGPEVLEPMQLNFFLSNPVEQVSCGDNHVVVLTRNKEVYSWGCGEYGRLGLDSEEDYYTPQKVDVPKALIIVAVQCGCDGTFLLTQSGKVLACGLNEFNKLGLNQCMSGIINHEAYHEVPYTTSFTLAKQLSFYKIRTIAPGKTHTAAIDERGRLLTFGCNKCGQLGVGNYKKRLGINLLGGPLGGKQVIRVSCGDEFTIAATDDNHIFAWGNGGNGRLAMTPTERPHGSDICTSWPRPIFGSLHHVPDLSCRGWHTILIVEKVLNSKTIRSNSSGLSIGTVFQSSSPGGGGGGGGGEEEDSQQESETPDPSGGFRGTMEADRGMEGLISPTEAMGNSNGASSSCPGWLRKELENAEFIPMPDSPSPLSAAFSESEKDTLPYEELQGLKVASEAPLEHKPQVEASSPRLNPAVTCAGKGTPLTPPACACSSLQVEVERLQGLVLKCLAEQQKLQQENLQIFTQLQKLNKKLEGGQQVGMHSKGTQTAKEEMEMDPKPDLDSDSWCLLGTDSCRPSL

Clc1ccc(Nc2nnc(Cc3ccncc3)c3ccccc23)cc1
remaining signal (cell-free assay; 0.5 µM): 98.4%

Cc1ccc(C(=O)Nc2ccc(CN3CCN(C)CC3)c(C(F)(F)F)c2)cc1C#Cc1cnc2cccnn12
remaining activity (enzyme activity; inhibitor; 23.5 nM): 100%

CNC(=O)c1cc(Oc2ccc(NC(=O)Nc3ccc(Cl)c(C(F)(F)F)c3)cc2)ccn1
remaining signal (cell-free assay; 0.5 µM): 95.4%

CS(=O)(=O)c1cc(C2(NC(=O)c3cncc4c3cnn4-c3ccc(F)cc3)CC2)ccn1
remaining binding (cell-free assay; competition with immobilised ligand; 1 µM): 100%

O=C(Nc1cnn(-c2csc(C(=O)NC3COC3)c2)c1)Nc1c(F)cccc1Cl
remaining activity (enzyme activity; inhibitor; 5 µM): 88.4%

Cc1cnc(NC2CCOCC2)nc1-n1cnc(C(=O)NC(CN)c2cc(F)cc(Cl)c2)c1 (stereo not drawn)
remaining activity (enzyme activity; inhibitor; radiometric; 1 µM): 101%

CC/C(=N\NC(=O)NCc1cccc(O)c1)c1ccc(O)c(C)c1O
inhibition (enzyme activity; inhibitor; 0.1 µM): -2.8%

N#CCCc1ccc2c(c1)-c1[nH]c3ccc([N+](=O)[O-])cc3c1CC(=O)N2
remaining signal (cell-free assay; 0.5 µM): 103%

CCCS(=O)(=O)Nc1ccc(F)c(C(=O)c2c[nH]c3ncc(-c4ccc(Cl)cc4)cc23)c1F
inhibition (enzyme activity; inhibitor; 1 µM): < 10%

COc1cc2ncnc(Nc3ccc(Oc4ccccc4)c(C)c3C)c2cc1OC
inhibition (enzyme activity; inhibitor; 1 µM): 5%

O=c1nc(-c2ccccn2)sc2ccccc12
remaining binding (binding; competition with immobilised ligand; 1 µM): 96%

COc1cc(Cl)c(C(=O)N[C@@H](CN[C@H]2CC[C@@H](N)CC2)Cc2ccc(C#N)cc2)cc1-c1ccc(CN[C@H](C)c2ccc(C)cc2)o1
remaining activity (enzyme activity; inhibitor; 1 µM): 127%

Cc1nc(N2CC[C@@H](O)C2)ncc1-c1cc(C(F)(F)F)cc2[nH]ncc12
remaining binding (binding; competition with immobilised ligand; 1 µM): 96%

Cc1cc(NC(=O)c2cccc3cc(-c4cccc5[nH]nc(N)c45)ccc23)ccc1F
activity vs control (enzyme activity; inhibitor; 0.1 µM): 126%

O=C(NCc1ncc(C(F)(F)F)cc1Cl)c1ccc2c(c1)C1(CCS(=O)(=O)CC1)[C@H](C1CC1)N2S(=O)(=O)c1ccc(F)cc1
remaining binding (cell-free assay; competition with immobilised ligand; 1 µM): 100%

CC(C)(C)c1nc2c(s1)c1nc(N)ncc1c1ccc(NS(=O)(=O)c3c(F)cccc3F)c(F)c12
remaining activity (enzyme activity; inhibitor; radiometric; 1 µM): 96%

C[C@H](NC(=O)c1cnc2n1[C@](C)(Cc1ccc(C#N)cc1)C(=O)N2c1cc(Cl)c(F)c(Cl)c1)C(=O)NC1(c2ccccn2)CC1
remaining binding (cell-free assay; competition with immobilised ligand; 1 µM): 100%

O=C1Nc2ccc(Cl)cc2C1=Cc1cc(Cl)c(O)c(Cl)c1
remaining signal (cell-free assay; 0.5 µM): 103%
